# Assay results: PubChem BioAssay AID463111 (Johns Hopkins Ion Channel Center, 2010)
# Hit rate of the full screen: of about 310,000 compounds, about 2,800 (0.9%) were called active.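 How the source made its calls: active means B-score of the integrated calcium signal more than 4 SD below the library mean, with starting fluorescence not abnormally high; inactive means the rest.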 Many of the other results were omitted from the sample, so actives are more common in it than they were.
# Assay: RGS4 potentiators or activators, primary screen, cell-based, HEK293 M3R inducible RGS4, calcium flux (AID 463111);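 on B-score: negative B-score means reduced calcium response which marks RGS4 activation or potentiation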
# Conditions: HEK293 M3R/inducible RGS4, carbachol calcium flux Fluo4, at 10 µM; hits give low values
# Summary of the method: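 Detection: kinetic calcium fluorescence imaging with Fluo4-AM dye, 2 µM / Material: HEK293 cells with stable M3R and inducible RGS4 / Schedule: recording 10 s baseline at 1 Hz, 100 s post-agonist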
row,SMILES,B-score
1,C#CC(CCN1CCCCC1)(OC)c1ccccc1 (centres undefined),-8.27 (active)
2,COc1ccc(C(=O)NC(=S)Nc2ccccc2N2CCN(S(C)(=O)=O)CC2)cc1OC,inactive
3,O=C(CSc1ncccn1)N1CCCC1,inactive
4,O=C(CCCOc1ccc(Cl)cc1Cl)NNC(=O)C1CCC1,inactive
5,CNC(=O)c1[nH]cnc1C(=O)N[C@@H](CC(C)C)C(=O)OCc1ccccc1,inactive
6,COc1ccc(-c2csc3ncnc(Oc4ccc5c(C)cc(=O)oc5c4)c23)cc1,inactive
7,CNS(=O)(=O)c1cccc(C(=O)NCC2CCCCC2)c1,inactive
8,C[N+](C)(C)CCNC(=O)c1cc[n+](Cc2ccccc2)c(/C=N/O)c1,inactive
9,Cc1ccccc1C(=O)NC(=S)NC1CC1,inactive
10,CCOC(=O)c1c(NC(=O)NC(C)(C)C)sc2c1CCN(C)C2,-8.36 (active)
11,Cc1ccc(SCC(=O)Nc2ccc3c(c2)OCCO3)cc1,inactive
12,O=C(COC(=O)Cc1ccc(Br)cc1)Nc1c(F)c(F)c(F)c(F)c1F,inactive
13,COc1ccccc1CCCNC(=O)C1CCC(=O)N(CCN2CCOCC2)C1 (centres undefined),inactive
14,Cc1ccc(CNC(=O)Cn2cnc(S(=O)(=O)N3CCCCC3)c2)o1,inactive
15,CCCCCCOc1ccc(OC(=O)c2cccnc2)cc1,inactive
16,COc1ccc(CNC(=O)C(c2ccc(O)cc2)N(Cc2ccco2)C(=O)c2snc(C(N)=O)c2N)cc1 (centres undefined),inactive
17,CCCOc1ccc(C(=O)C(CCC(CNCC)C(=O)c2ccc(OCCC)cc2)CNCC)cc1 (centres undefined),-8.07 (active)
18,COc1cccc(C(=O)N/N=C(\C)c2cccc(NC(=O)c3ccc(F)cc3)c2)c1OC,-7.56 (active)
19,COc1cccc(NC(=S)C(C#N)=C2N(C)c3ccccc3N2C)c1,inactive
20,CCN1CCN(CCNC(=O)c2ccc(/C=C3/Sc4ccccc4N(Cc4cccc(C)c4)C3=O)cc2)CC1,-9.47 (active)
21,CCOc1ccc2[nH]c(=O)c(CN(Cc3nnnn3CCc3ccccc3)CC3CCCO3)cc2c1 (centres undefined),inactive
22,O=C1/C(=C\c2ccsc2)NC(=S)N1c1ccccc1,inactive
23,FC(F)(F)c1cccc(NC(=S)Nc2cccc(Cl)c2)c1,inactive
24,COc1ccccc1NC(=O)COC(=O)c1ccccc1SCC(=O)N1CCCC1,inactive
25,Cc1cc(C)cc(NS(=O)(=O)c2ccc(F)cc2)c1,inactive
26,COc1ccccc1Oc1ccc(S(=O)(=O)Nc2cccnc2)cc1,inactive

row,SMILES,B-score
1,CC(NC(=O)c1ccccc1SCC(=O)N1CCCC1)c1ccccc1 (centres undefined),inactive
2,Cc1cccc(C(=O)Nc2ccc(C(=O)N/N=C/c3cccc(C)n3)cc2)c1,inactive
3,Cc1ccc(C(=O)CSc2ccccc2C(=O)O)cc1,inactive
4,COC(=O)c1sc(-c2ccc(C(C)(C)C)cc2)cc1NC(=O)/C=C/C(=O)O,-8.52 (active)
5,CCc1c(C)sc(NC(=O)c2ccc(Br)o2)c1C(=O)OC,-10.4 (active)
6,CN1C=CC=C/C1=C1\SC(=S)N(Cc2ccccc2)C1=O,-9.24 (active)
7,Cn1nnnc1SCC(=O)Nc1nc2ccccc2s1,-7.23 (active)
8,N=c1c2c3c(sc2nc2n1CCCCC2)CCCC3,-8.12 (active)
9,CCCCCCCCCCOC(=O)Cn1c(COc2ccc(C)cc2)[n+](C)c2ccccc21,-8.44 (active)
10,Cc1cc(/C=C2/C(=N)N3C(=NC2=O)SN=C3S(C)(=O)=O)c(C)n1-c1ccccc1,inactive
11,Cc1ccc(C)c(-c2nnc(NC(=O)CS(=O)(=O)c3ccccc3)o2)c1,inactive
12,OC(CN=c1sc2ccccc2n1CC(O)COc1ccccc1)COc1ccccc1 (centres undefined),-10.8 (active)
13,CCOc1cc(C(=S)N2CCOCC2)ccc1OS(=O)(=O)c1ccc(Br)cc1,inactive
14,CCCCn1c(N)c(N(CC(C)C)C(=O)C2CSC3(C)CCC(=O)N23)c(=O)[nH]c1=O (centres undefined),inactive
15,FC(F)(F)c1cccc(-c2nc(COc3ccc(Cl)cc3Cl)no2)c1,-7.64 (active)
16,Cc1cc(NC(=O)COC(=O)c2ccc(F)c(S(=O)(=O)N3CCOCC3)c2)no1,inactive
17,O=C(O)c1cccc2c1C(=O)N(C1CCCC1)C2,inactive
18,O=C(NCc1ccco1)/C(=C/c1cccc([N+](=O)[O-])c1)NC(=O)c1ccco1,inactive
19,O=C(c1ccc(F)c(S(=O)(=O)N2CCOCC2)c1)N(CCc1ccccc1)Cc1ccccc1,inactive
20,CCCCN1C(=O)/C(=C2/C=CC=CN2C)SC1=S,-8.69 (active)
21,CCC(C(=O)OC)n1cnc2scc(-c3ccc(C)cc3)c2c1=O (centres undefined),inactive
22,COC(=O)c1ccccc1NC(=O)Cn1nc(C(F)(F)F)c2c1CCC2,inactive
23,Cc1c(NC(=O)Nc2cccc([N+](=O)[O-])c2)c(=O)n(-c2ccccc2)n1C,inactive
24,OCCC1CN(Cc2ccc3nsnc3c2)CCN1C1CCCC1 (centres undefined),-8.81 (active)
25,Cc1ccc(C)c(N2CCN(C(=O)CCCCn3c(=O)[nH]c4ccccc4c3=O)CC2)c1,inactive
26,Cc1cc(C)cc(C(=O)N(CCc2ccccc2)C2=CC3CCC(C2)N3C)c1 (centres undefined),inactive

row,SMILES,B-score
1,COc1cc(CN2CCCC(C(=O)c3ccc(SC)cc3)C2)cc(Cl)c1O (centres undefined),inactive
2,CCn1nc(C)c(CNC(=O)C2CCC(=O)N(Cc3cccc(F)c3)C2)c1C (centres undefined),inactive
3,CCC1C=C(c2ccccc2)C=CN=C1N(CC)CC (centres undefined),-10.2 (active)
4,Cc1cccc(C(=O)Nc2ccc(CC(=O)O)cc2)c1,inactive
5,O=C(CSCc1ccc(Br)cc1)Nc1ccc(S(=O)(=O)N2CCCCCC2)cc1,inactive
6,CN1CCC(OC(=O)COc2ccc(Cl)cc2Cl)CC1,-7.11 (active)
7,CCOc1cc(/C=N/NC(=O)c2ccc(CSc3nncn3C)cc2)ccc1OCC(=O)N1CCOCC1,inactive
8,CCCCCCC(O)(CCN1CCCCC1)c1ccccc1 (centres undefined),inactive
9,COc1ccc(/C(C)=N\NC(=O)c2ccc(-c3ccccc3)cc2)c(F)c1,inactive
10,COc1cnc(SCc2ccc(Cl)c(Cl)c2)nc1Cl,-7.01 (active)
11,O=C(NC(=O)c1cc(OCC(F)(F)F)ccc1OCC(F)(F)F)Nc1ccccc1,inactive
12,CC(NCCc1ccc(S(N)(=O)=O)cc1)C(=O)NCc1ccccc1 (centres undefined),inactive
13,CC(C)N1C(=O)N(c2ccccc2)C(C)(O)CC1(C)C (centres undefined),inactive
14,O=C(CN1CCCCCC1)Nc1ccc(S(=O)(=O)N2CCCCC2)cc1,-8.13 (active)
15,CCCCn1c(N)c(N(CC)C(=O)c2ccc(N(C)S(=O)(=O)c3ccc(C)cc3)cc2)c(=O)[nH]c1=O,inactive
16,COc1ccccc1CNC(=O)C1CCN(C(=O)[C@@H]2Cc3ccccc3CN2)CC1,inactive
17,O=C(Nc1cccc(Cl)c1)c1cc([N+](=O)[O-])ccc1N1CCN(CCO)CC1,inactive
18,COc1cccc2sc(N(CCCN(C)C)C(=O)CCS(=O)(=O)c3ccccc3)nc12,inactive
19,O=C(NCCN1CCOCC1)c1ccc(/C=C2\Sc3ccccc3N(Cc3ccc(F)cc3)C2=O)cc1,inactive
20,COc1cccc(CNC(=O)CCC2CCCN(Cc3ccc(OC(F)F)cc3)C2)c1 (centres undefined),-12 (active)
21,CCc1cccc(C)c1NS(=O)(=O)c1c(C)nc2sccn2c1=O,inactive
22,CSc1nnnn1-c1c(C)cc(C)cc1C,inactive
23,CC(C)c1ccc(/C=C2\NC(=O)NC2=O)cc1,-8.02 (active)
24,CCOc1ccc(C(CC(=O)O)NC(=O)Cc2ccccc2)cc1OC (centres undefined),inactive
25,N#Cc1ccc(/C=C2\CCn3c2nc2cc(C(=O)O)ccc2c3=O)cc1,inactive
26,Cc1ccc(NC(=O)COc2ccc(/C=C3/NC(=O)NC3=O)cc2)cc1,inactive

row,SMILES,B-score
1,COc1cccc(C(=O)Nc2cccnc2)c1OC,inactive
2,CC1(C)C=C2[C@H]3CC[C@@H]4[C@@]5(C)CCC(=O)C(C)(C)[C@@H]5CC[C@@]4(C)[C@]3(C)CC[C@@]2(C(=O)O)CC1,-9.3 (active)
3,Cc1cc(C(=O)OCC(=O)Nc2ccc(F)c(F)c2)c(C)o1,inactive
4,Cc1nn(Cc2ccc(C(=O)N3N=C(C(F)F)CC3(O)C(F)F)cc2)c(C)c1[N+](=O)[O-] (centres undefined),inactive
5,CC(=O)c1ccc(S(=O)(=O)Nc2ccc(C(=O)NCC(c3ccccc3)N(C)C)cc2)cc1 (centres undefined),inactive
6,FC(F)(F)c1cnc(Oc2ccccc2-c2nnc(-c3ccc(Cl)cc3)o2)c(Cl)c1,inactive
7,COc1ccccc1N1CCN(c2ncnc3sc(C)c(-c4ccccc4)c23)CC1,inactive
8,CNC(=O)c1ccsc1NC(=O)c1ccc(S(=O)(=O)N2CCOCC2)cc1,inactive
9,CN(C)C(=O)c1nc2ccc(Cl)cn2c1CNCc1cccc(OC(F)(F)F)c1,inactive
10,N/C(Cc1ccc([N+](=O)[O-])cc1)=N\OC(=O)C1CCCCC1,inactive
11,CCN(CC)C(=O)COc1coc(CN2CCN(Cc3ccccc3)CC2)cc1=O,inactive
12,COc1ccc(CC2(CO)CCN(Cc3cnn(C)c3)CC2)cc1,inactive
13,COc1ccc(/C=C2/SC(=O)N(CCCCCC(=O)Nc3ccccc3C(=O)O)C2=S)cc1,inactive
14,Cc1ccccc1-c1nc(CS(=O)(=O)CC(=O)NC(C)c2ccccc2)c(C)o1 (centres undefined),inactive
15,CC(=O)c1ccc(OCC(O)CN2CCN(S(=O)(=O)c3cccc(Br)c3)CC2)cc1 (centres undefined),inactive
16,O=C(Nc1ccc2c(c1)OCO2)C1CC(c2c(F)cccc2Cl)=NO1 (centres undefined),inactive
17,COc1ccccc1-c1cnn2c(N3CCOCC3)cc(C)nc12,inactive
18,Cc1ccc(N(Cc2ccccc2O)C(=O)c2ccccc2F)cc1,inactive
19,CCN(CC)CCN(C(=O)c1ccc(S(=O)(=O)N2CCOCC2)cc1)c1nc2cc3c(cc2s1)OCCO3,inactive
20,CCOc1ccccc1NC(=O)C1CCCN(S(=O)(=O)c2ccccc2)C1 (centres undefined),inactive
21,CCCN(c1ccc(C)cc1)c1nc(=O)c2cccnc2s1,inactive
22,CC(C)CCn1c(CN(C)Cc2ccccc2)nc2c1c(=O)n(C)c(=O)n2C,inactive
23,CC(=O)C1C(c2ccc(Cl)cc2)c2c(n[nH]c2C)CC1(C)O (centres undefined),inactive
24,COc1cccc(CNC(=O)CCC2CCCN(C(=O)c3ccc(F)c(Cl)c3)C2)c1 (centres undefined),inactive
25,CCC(C)Sc1nc2c(c(=O)[nH]c(=O)n2C)n1CC(O)COc1cccc2ccccc12 (centres undefined),inactive
26,Cc1ccccc1CNC(=O)CCC(=O)N1Cc2ccccc2Oc2ncccc21,inactive
